Experiments:
PC-3 = assay: Growth inhibition of human PC3 cells after 48 hrs by SRB assay; assay type: functional; conditions: PC-3, 48 h
Method in brief: (§1)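 Cells (from ATCC) grown in RPMI-1640 with 10% FBS and penicillin/streptomycin/amphotericin B, 37 °C, 5% CO2. Seeded overnight, then exposed to various compound concentrations for 48 h. A time-zero plate fixed with 10% TCA at dosing. After treatment, cells fixed with 10% TCA, stained with 0.4% SRB in 1% acetic acid, lysed in 10 mM Trizma base, A515 read. GI50 = concentration giving 50% reduction of the control protein increase.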

A549 = assay: Growth inhibition of human A549 cells after 48 hrs by SRB assay; assay type: functional; conditions: A549, 48 h; method in brief: as §1

SMILES | GI50 (PC-3) [µM] | GI50 (A549) [µM]
COC1=C(OC)[C@H](O)[C@H](C/C=C(\C)CC/C=C(\C)C/C=C/C(C)(C)O)[C@@H](C)C1=O | > 30 | 23.8
COc1cc2c(c(C)c1O)C=C[C@](C)(CC/C=C(\C)CCC=C(C)C)O2 | > 30 | > 30
COC1=C[C@H](O)[C@H](C/C=C(\C)CC/C=C(\C)C[C@@H]2C[C@@H](C)C(=O)O2)[C@@H](C)C1=O | > 30 | > 30
COC1=C[C@H](O)[C@H](C/C=C(\C)CC/C=C(\C)C[C@H](O)/C=C(\C)CO)[C@@H](C)C1=O | > 30 | > 30
COC1=C(OC)[C@H](OC(C)=O)[C@H](C/C=C(\C)CC/C=C(\C)C[C@H](O)/C=C(\C)C(=O)O)[C@@H](C)C1=O | > 30 | > 30
COC1=C(OC)[C@H](OC(C)=O)[C@H](C/C=C(\C)CC/C=C(\C)C[C@H](O)/C=C(\C)CO)[C@@H](C)C1=O | > 30 | 29
COC1=C(OC)[C@H](OC(C)=O)[C@H](C/C=C(\C)CC/C=C(\C)C[C@@H]2C[C@@H](C)C(=O)O2)[C@@H](C)C1=O | > 30 | 11.3
COC1=C[C@H](O)[C@H](C/C=C(\C)CC/C=C(\C)CCC=C(C)C)[C@@H](C)C1=O | > 30 | 16.4
COC1=C(OC)[C@H](O)[C@H](C/C=C(\C)CC/C=C(\C)CCCC(C)CO)[C@@H](C)C1=O (stereo not given in full) | > 30 | 7.1
COC1=C(OC)C(=O)C(C/C=C(\C)CC/C=C(\C)CCC=C(C)C)=C(C)C1=O | > 30 | > 30
COC1=C(O)[C@H](O)[C@H](C/C=C(\C)CC/C=C(\C)C[C@H](O)/C=C(\C)CO)[C@@H](C)C1=O | > 30 | > 30
COC1=C(OC)[C@H](O)[C@H](C/C=C(\C)CC/C=C(\C)C[C@H](O)C=C(C)C)[C@@H](C)C1=O | > 30 | 9.6
COC1=C(OC)[C@H](O)[C@H](C/C=C(\C)CC/C=C(\C)C[C@@H]2C[C@@H](C)C(=O)O2)[C@@H](C)C1=O | > 30 | 14.1
COC1=C(OC)C(=O)C(C/C=C(\C)CC/C=C(\C)C[C@H](O)C=C(C)C)=C(C)C1=O | > 30 | > 30
COC1=CC(=O)C(C/C=C(\C)CC/C=C(\C)CCC=C(C)C)=C(C)C1=O | > 30 | > 30
COC1=C(OC)[C@H](O)[C@H](C/C=C(\C)CC/C=C(\C)CC/C=C(\C)CO)[C@@H](C)C1=O | > 30 | 8.2
COC1=C(OC)[C@H](O)[C@H](C/C=C(\C)CC/C=C(\C)C[C@H](O)/C=C(\C)CO)[C@@H](C)C1=O | > 30 | 12
COC1=C(OC)[C@H](OC(C)=O)[C@H](C/C=C(\C)CC/C=C(\C)C[C@H](O)C=C(C)C)[C@@H](C)C1=O | > 30 | 20.7
COC1=C(OC)[C@H](O)[C@H](C/C=C(\C)CC/C=C(\C)CCC=C(C)C)[C@@H](C)C1=O [ANTROQUINONOL] | 13.5 | 5.7
O=c1[nH]cc(F)c(=O)[nH]1 [FLUOROURACIL] | 11.7 | 4.2
